Data from PMC2674070 (Journal of immunology (Baltimore, Md. : 1950), 2009).
Ends that are not written are not given here.

Columns and labels:
[1] = target: H-2D^b (Mus musculus, UniProt P01899); assay: MHC peptide-binding assay, purified H-2D^b
[2] = target: H-2K^b (Mus musculus, UniProt P01901); assay: MHC peptide-binding assay, purified H-2K^b
Method in brief: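 Radiolabelled (chloramine-T) reference peptide at 0.1-1 nM is incubated at room temperature for 2 days with purified MHC (1 µM to 1 nM), 1-3 µM human β2-microglobulin and protease inhibitors. MHC-peptide complexes are captured on plates coated with Y3 (anti-H-2K^b) antibody, and bound cpm are read by microscintillation counting. Test peptides are ≥95% pure by reverse-phase HPLC.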

Chain of H-2K^b (P61769 21-119): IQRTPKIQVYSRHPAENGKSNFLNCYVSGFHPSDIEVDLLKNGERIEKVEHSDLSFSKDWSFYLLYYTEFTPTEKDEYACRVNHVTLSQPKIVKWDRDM
Chain of H-2K^b (P01901 22-369): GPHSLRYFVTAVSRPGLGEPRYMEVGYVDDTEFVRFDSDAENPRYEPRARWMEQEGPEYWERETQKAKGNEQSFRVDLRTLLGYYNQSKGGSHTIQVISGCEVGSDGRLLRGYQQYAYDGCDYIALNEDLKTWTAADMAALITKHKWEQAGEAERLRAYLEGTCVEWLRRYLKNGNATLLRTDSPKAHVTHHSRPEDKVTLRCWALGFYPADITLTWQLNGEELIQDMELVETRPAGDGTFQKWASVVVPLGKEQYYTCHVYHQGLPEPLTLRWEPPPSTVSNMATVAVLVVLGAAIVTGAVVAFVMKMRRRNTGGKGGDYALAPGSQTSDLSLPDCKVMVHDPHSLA
Chain of H-2D^b (P01899 25-362): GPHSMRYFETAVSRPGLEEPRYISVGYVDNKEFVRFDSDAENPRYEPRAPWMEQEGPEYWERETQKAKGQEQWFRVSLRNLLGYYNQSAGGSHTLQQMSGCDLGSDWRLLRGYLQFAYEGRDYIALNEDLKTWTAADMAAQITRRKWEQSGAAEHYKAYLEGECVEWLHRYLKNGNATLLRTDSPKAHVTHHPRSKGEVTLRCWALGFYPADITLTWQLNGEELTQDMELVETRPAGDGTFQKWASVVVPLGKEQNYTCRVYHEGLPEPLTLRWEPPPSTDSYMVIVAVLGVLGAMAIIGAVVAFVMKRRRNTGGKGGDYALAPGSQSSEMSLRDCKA
Chain of H-2D^b (P61769 21-119, further chain): as the sequence (P61769 21-119) above

Row | Molecule | IC50 [1] | IC50 [2]
1 | RALIFILL [Epitope M60-67] | < 2000 nM | –
2 | VSWTMKIL [Epitope E451-458] | < 2000 nM | 458 nM
3 | RMLINRFTM [NS5_237-245] | – | < 2000 nM
4 | CC(C)C[C@H](NC(=O)[C@H](CO)NC(=O)[C@@H](NC(=O)[C@H](CC(N)=O)NC(=O)[C@@H](NC(=O)[C@H](CO)NC(=O)[C@@H](N)CO)C(C)C)C(C)C)C(=O)N[C@H](C(=O)O)[C@@H](C)O [NS4B59-66] | – | < 2000 nM
5 | TAIANQATV [NS4B66-74] | – | < 2000 nM
6 | FSLGVLGM [NS2A8-15] | – | < 2000 nM
7 | MTMRCIGI [Epitope E-2-6] | < 2000 nM | –
8 | LAVTIMAIL [NS2A145-153] | – | < 2000 nM
